High-throughput results deposited in PubChem BioAssay by Sanford-Burnham Center for Chemical Genomics.
A selection: hits, their analogues and other compounds. The true share with any hit is near 2.5%.
SENP8 block-1 = SENP8 (human) protease inhibition; AID 602440; hit rate 0.64% among 360,000; recombinant SENP8, Nedd8 substrate fluorescence; inhibition, % at 20 µM; in the data active means inhibition mostly above about 40%, no sharp cut-off; inactive means mostly below about 27%
SENP6 block = SENP6 protease inhibition; Q9GZR1; Recombinant SENP6 catalytic domain, aminoluciferin luminescence; inhibition, % at 10 µM; hit rate 1.8% among 330,000; AID 2599;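 active means inhibition above about 50% at the single tested dose, limit read from the data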;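 further: plate controls were DMSO wells with enzyme for no effect and DMSO wells lacking enzyme for full effect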
SENP8 block-2 = inhibitors of human SENP8 protease | purified SENP8, Z-RLRGG-aminoluciferin cleavage, luminescence | inhibition, % at 10 µM | hit rate 1.2% among 330,000; in the data active means inhibition above about 50%
SENP1 FRET inh = inhibitors of human SENP1 SUMO protease catalytic domain. inhibition, % at 10 µM. recombinant SENP1 catalytic domain, CyPet-SUMO1-YPet FRET cleavage. AID 624204. hit rate 0.21% among 360,000;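 active means inhibition at least 30% at 10 µM, raw YFP signal under a set limit, fluorescence ratio 0.5 to 1.5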;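 further: 0% = enzyme with DMSO and 100% = no enzyme wells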
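material = recombinant human SENP1 catalytic domain, His6-tagged | quantity = 20 pM enzyme | reagent = 25 nM SUMO1 FRET substrate | compound dosing = 10 µM single point, 0.5% DMSO | timing = 50 min enzyme reaction, room temperature, light-protected | detection = FRET, CFP and YFP emission | control set = no-enzyme low, enzyme-DMSO high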
SENP7 block = SENP7 protease inhibition. hit rate 1.5% among 330,000. AID 434973. recombinant SENP7, Z-RLRGG-aminoluciferin luminescence, 40 min. Q9BQF6. inhibition, % at 5 µM;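 active means inhibition above about 50% at the single test dose, limit read from the data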;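 further: plate controls were DMSO with enzyme for no effect and no enzyme buffer wells for full effect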
Target sequence (Q9BQF6 706-1050 limits assumed): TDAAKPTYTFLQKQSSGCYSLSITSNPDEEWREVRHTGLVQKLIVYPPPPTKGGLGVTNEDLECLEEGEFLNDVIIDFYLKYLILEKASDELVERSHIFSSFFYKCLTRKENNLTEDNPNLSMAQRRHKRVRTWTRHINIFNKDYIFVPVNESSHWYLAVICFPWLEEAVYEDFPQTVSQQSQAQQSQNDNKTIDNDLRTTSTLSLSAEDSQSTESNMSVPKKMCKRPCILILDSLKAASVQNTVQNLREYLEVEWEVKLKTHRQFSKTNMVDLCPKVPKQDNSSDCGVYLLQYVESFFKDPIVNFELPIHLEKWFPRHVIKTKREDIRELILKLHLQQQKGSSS
* marks the source's active call; other numbers are inactive results; . = no result shown.

SMILES	SENP8 block-1	SENP6 block	SENP8 block-2	SENP1 FRET inh	SENP7 block
Cc1ccnc(NC(=O)/C=C/c2ccccc2[N+](=O)[O-])c1	.	39	69*	.	78*
Cc1occc1C(=O)N/N=C/c1cccnc1	5	-15	4	-2	20
O=C1C(NS(=O)(=O)c2cccs2)=C(N2CCN(c3cccc(C(F)(F)F)c3)CC2)C(=O)c2ccccc21	56*	6	6	9	24
O=[N+]([O-])c1cc(Cl)cc(/C=N/Nc2nc3ccccc3s2)c1O	14	54*	45	-4	-6
COC(=O)c1ccc(COC(=O)CCc2nc(-c3ccccc3)c(-c3ccccc3)o2)cc1	-79	4	0	1	4
COC(=O)c1c(C)[nH]c(C(=O)COC(=O)CCc2ccc(OC)c(OC)c2)c1C	20	.	.	0	.
Cn1c(=O)n(Cc2ccccc2)c(=O)c2c1nc(NCC1CCCO1)n2Cc1ccccc1 (stereo not drawn)	16	-8	1	1	5
CCN1C(=O)/C(=C/C=C2\C=CN(CC)c3ccccc32)SC1=S	64*	.	.	-16	.
N#Cc1ccc(C2CC(OCCF)=CC(=O)O2)cc1 (stereo not drawn)	15	.	.	1	.
COc1ccc(CN2C(=O)c3ccccc3C2=O)cc1C(=O)N(C)CC(=O)Nc1ccc(F)cc1	12	-6	-1	3	1
O=C(CSCc1ccccc1)N=Nc1c(O)[nH]c2ccccc12	35	10	1	3	3
O=S(=O)(c1cccc(-c2nc3n(n2)Cc2ccccc2-3)c1)N1CCCC1	10	-2	-13	1	-9
Cn1cccc1/C=C1\SC(=S)N(NC(=O)c2ccccc2O)C1=O	47*	-19	7	-69	0
Cc1nn(C(C)(C)C)c(C)c1/C=N/OC(=O)Nc1ccc(Cl)c(Cl)c1	16	59*	43	1	44
Cc1c(C)c2ccc(OCC(=O)NCc3ccccn3)cc2oc1=O	-305	11	0	0	-5
CC(C)c1ccc(/C=C/c2ccc(=O)n(C)n2)cc1	-374	84*	69*	2	84*
O=C(O)C1CSC(c2ccncc2)N1 (stereo not drawn)	-9	-28	-10	65*	-7
CCC(=O)c1ccc(OC(=O)c2cccs2)cc1	19	-59	-46	5	-4
Cc1onc(-c2ccccc2Cl)c1C(=O)N(C)CC(=O)Nc1ccc(F)c(F)c1F	-1	-6	-7	2	4
CC(=O)c1ccc(NC(=S)Nc2cccc3cnccc23)cc1	-318	87*	92*	-16	61*
Cc1ccccc1NC(=O)CC(=O)Nc1ccccc1C	12	-21	-4	0	2
CCOc1ccc2nc(N3C(=O)/C(=C/c4ccc(Cl)cc4)NC3=S)sc2c1	15	.	.	33*	.
CN(C)CCCN(C(=O)c1ccc([N+](=O)[O-])s1)c1nc2cc3c(cc2s1)OCCO3	19	47	55*	0	5
C/C(=N\Nc1nc2ccccc2[nH]1)c1ccccn1	-4	59*	32	-1	-1
COc1ccc(/C=C/C(=O)Nc2ccccc2C(=O)O)cc1OC	-46	72*	63*	1	17
SMILES	SENP8 block-1	SENP6 block	SENP8 block-2	SENP1 FRET inh	SENP7 block
O=C(N=Nc1c(O)[nH]c2ccccc12)c1ccc2c(c1)OCO2	26	66*	46	2	91*
COc1ccc(CNC(=O)c2c(N)n(CCCN3CCOCC3)c3nc4ccccc4nc23)cc1	-301	68*	71*	-24	44
Cc1ccccc1-n1c(C)cc(/C=N/Nc2ccc([N+](=O)[O-])cn2)c1C	60*	-10	-7	7	4
Cn1c(N)c(C(=O)COC(=O)c2ccccc2C(=O)c2ccc(Cl)c([N+](=O)[O-])c2)c(=O)n(C)c1=O	13	-7	0	2	5
Brc1csc(/C=N/Nc2nc3ccccc3s2)c1	-80	37	57*	-5	76*
Cc1nn(-c2ccccc2)c(C)c1/C=N/NC(=O)CSc1nnc(SCc2ccccc2Cl)s1	5	71*	61*	1	27
COc1cc(NC(=O)CN2C(=O)C(=O)N(CC(C)C)C2=O)cc(OC)c1	8	-11	-7	-1	13
Cc1ccc(-n2ncc3ccccc3c2=O)cc1Cl	-18	45	37	-1	41
CC1CN(C(=O)COc2ccc3c(-c4ccccc4)cc(=O)oc3c2)CC(C)O1 (stereo not drawn)	-79	-7	5	-27	6
O=c1cc(-c2ccccc2)[nH]c2ccccc12	-17	0	-9	0	-3
